Results from ChEMBL document CHEMBL1144391, “New pyrazolo[1',5':1,6]pyrimido[4,5-d]pyridazin-4(3H)-ones as potent and selective PDE5 inhibitors” (Bioorg Med Chem Lett, 2005).

Columns and labels:
[1] = target: T1, Phosphodiesterase 6 (Bos taurus) (UniProt P23439+P16586+P11541+P22571+P04972+Q95142); experiment: Percentage inhibition of bovine Phosphodiesterase 6 at 2 uM (n=2-3); type: protein assay
Outline: (§1)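 Enzyme purified from bovine retinas; cyclic nucleotide phosphodiesterase activity measured by a two-step procedure. Values are either IC50 or percent inhibition at the single test concentration stated.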

[2] = target: T2, cGMP-specific 3',5'-cyclic phosphodiesterase (Homo sapiens, UniProt O76074); experiment: Inhibition of human Phosphodiesterase 5 (n=2-3)
[3] = target: T2, cGMP-specific 3',5'-cyclic phosphodiesterase; experiment: Percentage inhibition of human Phosphodiesterase 5 at 2 uM (n=2-3)
Outline: (§2)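 Phosphodiesterase 5 purified from human platelets; activity measured by a two-step cyclic nucleotide phosphodiesterase procedure. Percent inhibition recorded at the single stated concentration.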

Phosphodiesterase 6 = experiment: Inhibition of bovine Phosphodiesterase 6 (n=2-3); type: protein assay, Bos taurus
[4] = target: T2, cGMP-specific 3',5'-cyclic phosphodiesterase; experiment: Percentage inhibition of human Phosphodiesterase 5 at 20 uM (n=2-3); outline: as §2
[5] = target: T1, Phosphodiesterase 6 (Bos taurus); experiment: Percentage inhibition of bovine Phosphodiesterase 6 at 0.2 uM (n=2-3); type: protein assay; outline: as §1
[6] = Half-life was observed; type: ADME
[7] = target: T2, cGMP-specific 3',5'-cyclic phosphodiesterase; experiment: Percentage inhibition of human Phosphodiesterase 5 at 0.2 uM (n=2-3); outline: as §2

| inhibition [1] | IC50 [2] | SMILES | other results |
| --- | --- | --- | --- |
| 25% | 160 nM | Cc1nn(Cc2ccccc2)c(=O)c2nc(C)n3nc(-c4ccccc4)cc3c12 |  |
| 21.3% | 81 nM | Cc1nn(Cc2ccccc2)c(=O)c2nc(-c3ccccn3)n3nc(-c4ccccc4)cc3c12 |  |
| -4.8% |  | Cc1nn(Cc2ccccc2)c(=O)c2nc(-c3ccncc3)n3nc(-c4ccccc4)cc3c12 | inhibition [3]: 69% |
|  |  | Cc1nn(Cc2ccccc2)c(=O)c2nc(C)n3nc(C(C)(C)C)cc3c12 | inhibition [3]: 31% |
|  | 320 nM | Cc1nn(Cc2ccccc2)c(=O)c2nc(/C=C/C(=O)O)n3nc(-c4ccccc4)cc3c12 | IC50 (Phosphodiesterase 6): 580 nM |
| 10.4% |  | Cc1nn(Cc2ccc([N+](=O)[O-])cc2)c(=O)c2nc(C)n3nc(-c4ccccc4)cc3c12 | inhibition [4]: 65.9% |
| 11.5% | 75 nM | Cc1cccc(-c2nc3c(=O)n(Cc4ccccc4)nc(C)c3c3cc(-c4ccccc4)nn23)c1 |  |
|  | 430 nM | Cc1nn(Cc2ccccc2)c(=O)c2nc(CCC(=O)O)n3nc(-c4ccccc4)cc3c12 | IC50 (Phosphodiesterase 6): 590 nM |
|  |  | Cc1ccccc1-c1nc2c(=O)n(Cc3ccccc3)nc(C)c2c2cc(-c3ccccc3)nn12 | inhibition [3]: 55.1% |
| 34.6% | 39 nM | CCC(C)c1nc2c(=O)n(Cc3ccccc3)nc(C)c2c2cc(-c3ccccn3)nn12 (centres undefined) |  |
|  | 230 nM | Cc1nn(Cc2cccc(OP(=O)(O)O)c2)c(=O)c2nc(C)n3nc(-c4ccccc4)cc3c12 | inhibition [5]: 28.6% |
| 37.4% | 67 nM | CCC(CC)c1nc2c(=O)n(Cc3ccccc3)nc(C)c2c2cc(-c3ccccc3)nn12 |  |
| 66.9% | 59 nM | CCC(C)c1nc2c(=O)n(Cc3cccc(OP(=O)(O)O)c3)nc(C)c2c2cc(-c3ccccc3)nn12 (centres undefined) |  |
|  | 3100 nM | Cc1nn(CC2CCCCC2)c(=O)c2nc(C)n3nc(-c4ccccc4)cc3c12 | IC50 (Phosphodiesterase 6): 11000 nM |
|  |  | Cc1nn(Cc2ccccc2)c(=O)c2nc(C)n3nc(-c4ccc([N+](=O)[O-])cc4)cc3c12 | inhibition [5]: 14.4%; inhibition [4]: 65.5% |
| 4.5% | 920 nM | Cc1nn(Cc2ccccc2)c(=O)c2nc(C)n3nc(-c4ccc(N)cc4)cc3c12 |  |
|  | 980 nM | Cc1nn(Cc2ccccc2)c(=O)c2nc(CCc3ccccc3)n3nc(-c4ccccc4)cc3c12 | IC50 (Phosphodiesterase 6): 30000 nM |

| inhibition [1] | IC50 [2] | SMILES | other results |
| --- | --- | --- | --- |
|  | 90 nM | Cc1nn(Cc2ccccc2)c(=O)c2nc(CCCCC(=O)O)n3nc(-c4ccccc4)cc3c12 | IC50 (Phosphodiesterase 6): 63 nM |
| 20.4% | 450 nM | Cc1nn(Cc2ccccc2)c(=O)c2nc(Cc3ccncc3)n3nc(-c4ccccc4)cc3c12 |  |
| 19.2% |  | Cc1nn(Cc2ccccc2)c(=O)c2nc(CC3CCCCC3)n3nc(-c4ccccc4)cc3c12 | inhibition [3]: 33.6% |
|  |  | CN1CC(=O)N2[C@H](c3ccc4c(c3)OCO4)c3[nH]c4ccccc4c3C[C@@H]2C1=O | half-life [6]: > 17 h |
| 38.1% | 100 nM | CSCc1nc2c(=O)n(Cc3ccccc3)nc(C)c2c2cc(-c3ccccc3)nn12 |  |
|  |  | Cc1nn(-c2ccccc2)c(=O)c2nc(C)n3nc(-c4ccccc4)cc3c12 | inhibition [5]: 3.7%; inhibition [7]: 11.9% |
| 42.5% | 34 nM | CCC(C)c1nc2c(=O)n(Cc3ccccc3)nc(C)c2c2cc(-c3ccccc3)nn12 (centres undefined) |  |
|  | 30 nM | Cc1nn(Cc2ccccc2)c(=O)c2nc(CCCC(=O)O)n3nc(-c4ccccc4)cc3c12 | IC50 (Phosphodiesterase 6): 110 nM |
| 45% | 350 nM | CCOCc1nc2c(=O)n(Cc3ccccc3)nc(C)c2c2cc(-c3ccccc3)nn12 |  |
|  | 81 nM | Cc1nn(Cc2ccccc2)c(=O)c2nc(-c3ccccc3)n3nc(-c4ccccc4)cc3c12 | IC50 (Phosphodiesterase 6): 2800 nM |
|  |  | Cc1nn(Cc2ccccc2)c(=O)c2nc(C)n3nc(-c4ccc5c(c4)OCO5)cc3c12 | IC50 (Phosphodiesterase 6): 78000 nM |
|  | 270 nM | Cc1nn(Cc2ccccc2)c(=O)c2nc(C)n3nc(-c4ccccn4)cc3c12 | IC50 (Phosphodiesterase 6): 10000 nM |
| 53.3% | 100 nM | COCc1nc2c(=O)n(Cc3ccccc3)nc(C)c2c2cc(-c3ccccc3)nn12 |  |
|  | 1100 nM | Cc1nn(Cc2ccc(N)cc2)c(=O)c2nc(C)n3nc(-c4ccccc4)cc3c12 | IC50 (Phosphodiesterase 6): 2000 nM |
| 17.7% | 180 nM | Cc1nn(Cc2ccccc2)c(=O)c2nc(-c3cccnc3)n3nc(-c4ccccc4)cc3c12 |  |
| 13.6% |  | Cc1nn(Cc2ccccc2)c(=O)c2nc(Cc3ccccc3)n3nc(-c4ccccc4)cc3c12 | inhibition [3]: 22.5% |
| 4.2% |  | Cc1nn(Cc2ccccc2)c(=O)c2nc(CC3CCCC3)n3nc(-c4ccccc4)cc3c12 | inhibition [3]: 18.2% |
